Assay results taken from ChEMBL document CHEMBL1135723, “New type of metalloproteinase inhibitor: design and synthesis of new phosphonamide-based hydroxamic acids” (J Med Chem, 2002).

Key:
[1] = target: T1, Disintegrin and metalloproteinase domain-containing protein 9 (Homo sapiens, UniProt Q13443); assay: Inhibition of the heparin binding epidermal growth factor (HB-EGF) release from fibrosarcoma HT1080 transfectants expressing […] (AP) tagged HB-EGF stimulated by 12-O-tetradecanoylphorbol 13-acetate(TPA).
T1 sequence (Q13443 whole entry): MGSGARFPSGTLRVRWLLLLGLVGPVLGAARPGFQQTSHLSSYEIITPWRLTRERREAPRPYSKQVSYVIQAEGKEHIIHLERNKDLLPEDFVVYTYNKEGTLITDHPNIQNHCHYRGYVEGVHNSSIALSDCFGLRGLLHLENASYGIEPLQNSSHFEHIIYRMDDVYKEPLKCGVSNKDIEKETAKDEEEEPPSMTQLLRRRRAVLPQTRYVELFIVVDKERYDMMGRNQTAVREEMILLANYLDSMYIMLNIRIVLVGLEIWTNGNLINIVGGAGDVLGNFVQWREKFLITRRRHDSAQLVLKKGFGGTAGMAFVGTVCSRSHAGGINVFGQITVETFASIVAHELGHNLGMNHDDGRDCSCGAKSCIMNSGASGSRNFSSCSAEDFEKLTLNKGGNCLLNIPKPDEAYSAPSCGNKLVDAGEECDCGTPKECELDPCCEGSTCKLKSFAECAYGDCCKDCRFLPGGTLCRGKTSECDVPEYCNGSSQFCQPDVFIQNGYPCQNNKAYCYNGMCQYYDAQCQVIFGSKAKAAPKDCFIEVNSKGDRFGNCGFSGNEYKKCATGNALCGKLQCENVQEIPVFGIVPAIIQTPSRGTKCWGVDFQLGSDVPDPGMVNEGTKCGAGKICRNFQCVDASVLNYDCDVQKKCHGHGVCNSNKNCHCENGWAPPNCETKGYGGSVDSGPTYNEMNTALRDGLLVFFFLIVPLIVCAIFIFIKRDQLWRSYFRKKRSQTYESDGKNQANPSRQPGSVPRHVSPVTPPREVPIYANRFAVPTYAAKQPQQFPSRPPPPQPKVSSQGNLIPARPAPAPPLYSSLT
In short: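 HT-1080 transfectants in MEM/10% FCS seeded at 2 × 10⁵ cells/well, grown 24 h, PBS-washed, preincubated 30 min with compound in MEM containing 1% DMSO. Stimulated with TPA (60 nM) for 60 min. Supernatant heated 10 min at 65 °C to kill endogenous phosphatases, then incubated 2 h with p-nitrophenyl phosphate (1 mg/mL) in 1 M diethanolamine, pH 9.8; A405. IC50 from a concentration series.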

[2] = target: Disintegrin and metalloproteinase domain-containing protein 17 (Homo sapiens, UniProt P78536); assay: Inhibitory activity against tumor necrosis factor alpha converting enzyme (TACE) from human acute monocytic leukemia cell line.
[3] = target: T2, Interstitial collagenase (Homo sapiens, UniProt P03956); assay: Inhibitory activity against matrix metalloprotease-1 (MMP-1)(recombinant human collagenase-1).
T2 sequence (P03956 whole entry): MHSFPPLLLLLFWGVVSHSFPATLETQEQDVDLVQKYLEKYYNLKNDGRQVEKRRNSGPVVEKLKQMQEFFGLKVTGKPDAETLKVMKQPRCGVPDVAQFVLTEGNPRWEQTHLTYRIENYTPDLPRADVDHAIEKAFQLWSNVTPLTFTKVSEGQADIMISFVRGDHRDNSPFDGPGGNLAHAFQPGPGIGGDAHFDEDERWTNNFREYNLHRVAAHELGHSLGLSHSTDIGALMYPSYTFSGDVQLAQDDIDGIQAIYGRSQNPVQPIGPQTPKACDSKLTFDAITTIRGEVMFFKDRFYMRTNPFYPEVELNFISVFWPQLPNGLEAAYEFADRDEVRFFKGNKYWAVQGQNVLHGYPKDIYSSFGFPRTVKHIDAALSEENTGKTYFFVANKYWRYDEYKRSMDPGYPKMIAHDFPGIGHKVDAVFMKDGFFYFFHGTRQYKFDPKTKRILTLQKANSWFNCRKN

[4] = target: Matrix metalloproteinase-9 (Homo sapiens, UniProt P14780); assay: Inhibitory activity against matrix metalloprotease-9 (MMP-9)(gelatinase-B).
[5] = target: Stromelysin-1 (Homo sapiens, UniProt P08254); assay: Inhibitory activity against matrix metalloprotease-3 (MMP-3)(stromelysin-1).
In short: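 Recombinant human MMP-3 activated with 1 mM p-aminophenylmercuric acetate, 1 h, 37 °C. Compound in 50 mM Tris, 150 mM NaCl, 10 mM CaCl2, 0.05% Brij-35, pH 7.5, preincubated with enzyme 10 min at 37 °C. Fluorescence-quenched peptide substrate added, 2 h at 37 °C; Ex/Em 320/405 nm. Ki from percent inhibition and substrate Km.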

Sequence of Disintegrin and metalloproteinase domain-containing protein 17 (P78536 whole entry, the tested form may be a part): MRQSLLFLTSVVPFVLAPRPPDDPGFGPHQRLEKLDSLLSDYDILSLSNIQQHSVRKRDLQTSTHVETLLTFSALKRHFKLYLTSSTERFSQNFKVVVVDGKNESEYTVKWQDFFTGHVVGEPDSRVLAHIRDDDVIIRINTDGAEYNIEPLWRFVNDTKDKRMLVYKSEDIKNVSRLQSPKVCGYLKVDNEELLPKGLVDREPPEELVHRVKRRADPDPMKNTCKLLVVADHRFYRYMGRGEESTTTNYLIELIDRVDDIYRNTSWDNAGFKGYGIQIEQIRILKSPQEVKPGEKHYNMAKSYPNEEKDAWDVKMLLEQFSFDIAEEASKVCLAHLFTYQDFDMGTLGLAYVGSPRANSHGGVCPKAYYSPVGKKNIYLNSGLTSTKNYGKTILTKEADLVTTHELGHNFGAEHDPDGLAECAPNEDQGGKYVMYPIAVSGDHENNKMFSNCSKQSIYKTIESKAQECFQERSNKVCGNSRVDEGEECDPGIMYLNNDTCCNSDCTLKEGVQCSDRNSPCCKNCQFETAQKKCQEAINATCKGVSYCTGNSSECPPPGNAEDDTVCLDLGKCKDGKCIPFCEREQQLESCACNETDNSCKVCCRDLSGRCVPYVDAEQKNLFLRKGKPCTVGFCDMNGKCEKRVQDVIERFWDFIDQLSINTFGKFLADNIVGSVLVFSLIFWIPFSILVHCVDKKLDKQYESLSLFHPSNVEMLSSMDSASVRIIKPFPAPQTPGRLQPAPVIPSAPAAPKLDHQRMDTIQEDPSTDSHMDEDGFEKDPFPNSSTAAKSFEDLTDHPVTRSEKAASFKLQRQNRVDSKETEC
Sequence of Matrix metalloproteinase-9 (P14780 whole entry): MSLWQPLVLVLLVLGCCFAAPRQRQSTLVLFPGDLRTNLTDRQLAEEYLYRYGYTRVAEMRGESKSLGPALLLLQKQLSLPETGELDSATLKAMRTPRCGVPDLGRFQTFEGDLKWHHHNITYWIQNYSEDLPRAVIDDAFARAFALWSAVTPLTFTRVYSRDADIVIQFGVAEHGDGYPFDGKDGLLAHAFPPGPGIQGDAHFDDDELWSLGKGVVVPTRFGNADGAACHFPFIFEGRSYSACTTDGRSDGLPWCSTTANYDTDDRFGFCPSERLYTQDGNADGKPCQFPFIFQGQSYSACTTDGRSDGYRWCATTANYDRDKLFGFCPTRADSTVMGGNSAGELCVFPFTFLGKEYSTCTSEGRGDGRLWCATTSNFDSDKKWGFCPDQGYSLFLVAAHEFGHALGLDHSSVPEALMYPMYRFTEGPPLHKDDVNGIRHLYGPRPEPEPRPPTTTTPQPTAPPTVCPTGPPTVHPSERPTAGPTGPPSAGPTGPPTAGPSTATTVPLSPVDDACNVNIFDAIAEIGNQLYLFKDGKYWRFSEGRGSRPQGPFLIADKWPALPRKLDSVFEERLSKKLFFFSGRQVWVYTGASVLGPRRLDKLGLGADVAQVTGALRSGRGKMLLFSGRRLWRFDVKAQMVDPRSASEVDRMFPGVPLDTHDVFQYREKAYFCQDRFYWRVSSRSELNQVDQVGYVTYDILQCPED
Sequence of Stromelysin-1 (P08254 whole entry): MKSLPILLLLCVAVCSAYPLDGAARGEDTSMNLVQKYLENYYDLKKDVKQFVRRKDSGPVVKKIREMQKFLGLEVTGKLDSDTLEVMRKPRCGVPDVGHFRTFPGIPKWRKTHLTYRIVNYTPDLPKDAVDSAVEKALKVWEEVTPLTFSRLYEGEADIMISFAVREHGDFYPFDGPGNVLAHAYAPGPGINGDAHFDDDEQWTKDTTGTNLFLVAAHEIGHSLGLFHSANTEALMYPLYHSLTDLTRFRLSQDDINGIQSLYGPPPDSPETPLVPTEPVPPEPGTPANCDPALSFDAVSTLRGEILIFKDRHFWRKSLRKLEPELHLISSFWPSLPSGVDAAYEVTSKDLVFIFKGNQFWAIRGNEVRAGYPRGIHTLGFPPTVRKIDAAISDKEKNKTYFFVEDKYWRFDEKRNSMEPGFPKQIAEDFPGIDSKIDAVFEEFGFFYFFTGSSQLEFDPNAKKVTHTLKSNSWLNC

Row | SMILES | IC50 [1] [nM] | Ki [2] [nM] | Ki [3] [nM] | Ki [4] [nM] | Ki [5] [nM]
1 | COc1ccc(P(=O)(OC)N2Cc3ccccc3CC2C(=O)NO)cc1 (configuration not stated) | 70 | 8.92 | 3.64 | 2.03 | 2.95
2 | CCCCCCOP(=O)(c1ccc(OC)cc1)N1Cc2ccccc2CC1C(=O)NO (configuration not stated) | 1600 | 32.7 | 10.9 | 6.57 | 5.19
3 | CCN(CC)CCOP(=O)(c1ccc(OC)cc1)N1Cc2ccccc2CC1C(=O)NO (configuration not stated) | 1140 | 33.2 | 10.7 | 16.7 | 82.4
4 | CCOP(=O)(c1ccc(OC)cc1)N1Cc2cc(N)ccc2CC1C(=O)NO (configuration not stated) | 190 | 37.4 | 10.7 | 11 | 12.3
5 | CCOP(=O)(c1ccncc1)N1Cc2ccccc2CC1C(=O)NO (configuration not stated) | 2600 | 777 | 17.4 | 278 | 190
6 | CCOP(=O)(c1ccc(OC)cc1)N1CCCC1C(=O)NO (configuration not stated) | > 10000 | > 780 | > 850 | 316 | 527
7 | CCOP(=O)(c1ccc(OC)cc1)N1Cc2[nH]c3ccccc3c2CC1C(=O)NO (configuration not stated) | 800 | 2.2 | 2.02 | 1.13 | 2.04
8 | CCOP(=O)(c1cccc(F)c1)N1Cc2ccccc2CC1C(=O)NO (configuration not stated) | 830 | 22.8 | 27.1 | 80.1 | 51.4
9 | CCOP(=O)(c1ccccc1)N1Cc2ccccc2CC1C(=O)NO (configuration not stated) | 370 | 11.2 | 11.4 | 42.7 | 34.9
10 | CCOP(=O)(/C=C/c1ccccc1)N1Cc2ccccc2CC1C(=O)NO (configuration not stated) | 910 | 37.4 | 160 | 88.8 | 29.7
11 | CCOP(=O)(c1ccc(F)cc1)N1Cc2ccccc2CC1C(=O)NO (configuration not stated) | 300 |  | 0.97 | 51.9 | 64.4
12 | CCOP(=O)(c1ccc(C)cc1)N1Cc2ccccc2CC1C(=O)NO (configuration not stated) | 1890 | 500 | 4.9 | 41.8 | 72.9
13 | COc1ccc(P(=O)(OCCc2ccccn2)N2Cc3ccccc3CC2C(=O)NO)cc1 (configuration not stated) | 180 | 120 | 3.14 | 3.42 | 6.41
14 | CCOP(=O)(c1ccc(OC)cc1)N1CCN(C(=O)OCc2ccccc2)CC1C(=O)NO (configuration not stated) | 430 | 7.99 | 20.1 | 5.2 | 14.9
15 | CCOP(=O)(c1ccc(OC)cc1)N1Cc2ccsc2CC1C(=O)NO (configuration not stated) | 520 | 6.45 | 4.1 | 3.8 | 5.2
16 | CCOP(=O)(c1ccccc1F)N1Cc2ccccc2CC1C(=O)NO (configuration not stated) | 1060 | 73.6 | 24 | 32.1 | 47.8
17 | CCOP(=O)(c1ccc(Oc2ccncc2)cc1)N1Cc2ccccc2CC1C(=O)NO (configuration not stated) | 660 | 13.8 | 39.8 | 0.6 | 4.85
18 | COc1ccc(P(=O)(OC(C)C)N2Cc3ccccc3CC2C(=O)NO)cc1 (configuration not stated) | 2240 |  | 17.8 | 23.2 | 24.4

Row | SMILES | IC50 [1] [nM] | Ki [2] [nM] | Ki [3] [nM] | Ki [4] [nM] | Ki [5] [nM]
19 | COc1ccc(P(=O)(OCCc2ccc(-c3ccccc3)cc2)N2Cc3ccccc3CC2C(=O)NO)cc1 (configuration not stated) | 3560 | 90.2 | 7.33 | 6.47 | 12.8
20 | COc1ccc(P(=O)(OCC2CCCCC2)N2Cc3ccccc3CC2C(=O)NO)cc1 (configuration not stated) | 1340 | 15.5 | 6.67 | 4.56 | 2.43
21 | CCO[P@](=O)(c1ccc(OC)cc1)N1Cc2ccccc2C[C@H]1C(=O)NO | > 10000 | > 780 | > 850 | > 800 | > 650
22 | COc1ccc(P(=O)(OCCc2ccccc2)N2Cc3ccccc3CC2C(=O)NO)cc1 (configuration not stated) | 3110 | 42.2 | 4.43 | 5.22 | 8.15
23 | CCOP(=O)(CCc1ccccc1)N1Cc2ccccc2CC1C(=O)NO (configuration not stated) | 700 | 14.2 | 20.8 | 38.3 | 11.6
24 | CCOP(=O)(c1ccc(OC)cc1)N1Cc2nccnc2CC1C(=O)NO (configuration not stated) | 560 | 13.7 | 7.8 | 7 | 10.7
25 | CCOCCOc1ccc(P(=O)(OCC)N2Cc3ccccc3CC2C(=O)NO)cc1 (configuration not stated) | 70 | 2.98 | > 850 | 14.2 | 29.6
26 | CCOP(=O)(c1ccc(Oc2ccccc2)cc1)N1Cc2ccccc2CC1C(=O)NO (configuration not stated) | 260 | 7.89 | 1.81 | 0.08 | 0.53
27 | CCO[P@@](=O)(c1ccc(OC)cc1)N1Cc2ccccc2CC1C(=O)NO (some centres not stated) | 230 | 7.15 | 4.58 | 5.05 | 5.2
28 | CCOP(=O)(c1cccs1)N1Cc2ccccc2CC1C(=O)NO (configuration not stated) | 890 | 59.6 | 18.7 | 59.2 | 67
29 | CCCCOP(=O)(c1ccc(OC)cc1)N1Cc2ccccc2CC1C(=O)NO (configuration not stated) | 810 |  | 5.39 | 9.12 | 24
30 | CCOCCOP(=O)(c1ccc(OC)cc1)N1Cc2ccccc2CC1C(=O)NO (configuration not stated) | 510 | 18.9 | 6.75 | 6.36 | 5.43
31 | CCO[P@@](=O)(c1ccc(OC)cc1)N1Cc2ccccc2C[C@H]1C(=O)NO | > 10000 | > 780 | 759 | 349 | > 650
32 | CCOP(=O)(c1ccc(Oc2ccc(N)cc2)cc1)N1Cc2ccccc2CC1C(=O)NO (configuration not stated) | 1670 | 21.7 | 6.5 | 0.1 | 0.5
33 | CCO[P@](=O)(c1ccc(OC)cc1)N1Cc2ccccc2CC1C(=O)NO (some centres not stated) | > 10000 | > 780 | > 850 | > 800 | > 650
34 | CCOP(=O)(c1ccc(N)cc1)N1Cc2ccccc2CC1C(=O)NO (configuration not stated) | 660 | 75.8 | 58.8 | 95.6 | 162
35 | CCOP(=O)(c1ccc(-c2ccccc2)cc1)N1Cc2ccccc2CC1C(=O)NO (configuration not stated) | 1960 | 50 | 9.65 | 0.31 | 4.36
